# Compounds with a hit are over-represented: about 3% of the library has one in this group of screens.
# PLCg1 inh = PLC-gamma1 enzyme inhibitors, primary screen, biochemical, fluorescence, purified enzyme; 1-phosphatidylinositol 4,5-bisphosphate phosphodiesterase gamma-1 (Homo sapiens), P19174; fluorogenic substrate; inhibition, % at 12.2 µM; actives 0.84% (n = 370,000); AID 720700, 2013; in the data active = inhibition above about 9.5%
# DDE Tn7 FP inh = inhibitors of Tn7 peptide binding to fibrin DD(E), primary screen, biochemical, fluorescence polarization, human fibrin, Tn7 probe; Fibrinogen beta chain (Homo sapiens), P02675; inhibition, % at 8.3 µM; actives 0.13% (n = 370,000); AID 720508, 2013; FP displacement of FITC-Tn7 peptide from fibrin DD(E); 0% = median of compound wells per plate;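 active = inhibition above the mean of compounds falling within the control limits plus 3 SD of them, cut at about 14% in these data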;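 also: 0% = plate median of compound wells and 100% = 10 µM Aha-Tn7 peptide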
#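 Assay system: Human clot-derived fibrin DD(E) complex | Buffer or medium: Tris/NaCl/CaCl2 buffer, pH 7.8 | Repeats: One replicate per compound | Benchmarks: Aha-Tn7 high control | Measure: % inhibition scaled between sample-field median and high-control FP | Schedule: 10 min plus 3 h, room temperature | Signal: Fluorescence polarization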
# Tn6 DDE FP = inhibitors of Tn6 peptide binding to fibrin DD(E), primary screen, biochemical, fluorescence polarization, human fibrin, Tn6 probe. Fibrin DD(E) TRITC-Tn6 fluorescence polarization displacement. inhibition, % at 8.3 µM. actives 0.21% (n = 370,000). AID 720509, 2013;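 active = inhibition above a per-campaign cutoff: mean of compounds within control limits plus 3 SD, cut at about 15% in these data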;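 also: 0% = median of all compound wells on the plate and 100% = blocking peptide control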
# NRP1-CendR mod = modulators of CendR peptide binding to NRP-1, primary screen, biochemical, fluorescence polarization, uHTS; Neuropilin-1 (Homo sapiens), O14786; FAM-RPARPAR peptide binding to NRP-1; inhibition, % at 25 µM; actives 0.85% (n = 360,000); AID 602438, 2012;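 active = inhibition or corrected inhibition above about 18%, plus a signal ratio from 0.5 to 1.5, limit read from the data, passing the limit was not always enough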
# PLC-beta3 inh = human PLC-beta3 inhibitors, primary screen, biochemical, fluorescence | 1-phosphatidylinositol 4,5-bisphosphate phosphodiesterase beta-3 (Homo sapiens), Q01970 | Purified PLC-beta3, fluorogenic substrate | inhibition, % at 12.2 µM | actives 0.18% (n = 370,000) | AID 720704, 2013; in the data active = inhibition above about 11%;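 also: 0% = median of compound wells on plate and 100% = full blocker control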
# KLK7 zymogen act = proKLK7 zymogen activators, primary screen, biochemical, fluorescence intensity. Kallikrein-7 (Homo sapiens), P49862. purified proKLK7, EDANS-DABCYL substrate fluorescence; 100% is mature enzyme control, 0% vehicle. activation, % at 7 µM. actives 0.9% (n = 370,000). AID 652039, 2013;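 active = activation above the mean of all tested compounds plus 3 SD, computed per campaign excluding outliers beyond control limits, cut at about 13% in these data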
# Target sequence (P49862 whole entry, looked up): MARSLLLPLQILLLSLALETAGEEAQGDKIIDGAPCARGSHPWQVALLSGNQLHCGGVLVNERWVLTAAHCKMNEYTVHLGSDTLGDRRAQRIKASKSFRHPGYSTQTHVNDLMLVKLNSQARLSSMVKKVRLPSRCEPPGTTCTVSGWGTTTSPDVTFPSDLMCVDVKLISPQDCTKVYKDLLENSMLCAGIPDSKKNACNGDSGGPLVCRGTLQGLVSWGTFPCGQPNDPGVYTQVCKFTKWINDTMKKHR
# proKLK7 act conf = proKLK7 zymogen activators, confirmation, biochemical, fluorescence intensity, triplicate; actives 68% (n = 3,200); AID 686949, 2013; purified proKLK7, EDANS-DABCYL substrate fluorescence; scaled: vehicle 0, mature enzyme 100; shares compounds with KLK7 zymogen act; activation, % at 7 µM;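 active = activation, as change over the incubation, above the mean of all tested compounds plus 3 SD, cut at about 13% in these data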
# EDANS-DABCYL int = EDANS-DABCYL substrate optical interference, artefact control for kallikrein-7 zymogen activator project, biochemical, fluorescence intensity, high throughput; shares compounds with KLK7 zymogen act; actives 80% (n = 3,200); activation, % at 7 µM; AID 686952, 2013; no enzyme, 4 h; solvent 0%, active enzyme control 100%;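 active = activation above the all-compound mean plus 3 SD, ignoring values outside control-based bounds, cut at about 4.8% in these data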;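 also: value is the 4 h activation minus the activation read at time zero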
# Starred values were filed as active, the others as inactive; i = inactive; x = no result given.
SMILES,PLCg1 inh,DDE Tn7 FP inh,Tn6 DDE FP,NRP1-CendR mod,PLC-beta3 inh,KLK7 zymogen act,proKLK7 act conf,EDANS-DABCYL int
C[C@H]1C2CC(OC(=O)NCCCc3ccccc3)C(C2)[C@H]2CCCCN21 (stereo partly specified),-1,0,9,x,-1,0,x,x
CC1CCCCC12NC(=O)N(CC(=O)Nc1ccc(Cl)c(S(=O)(=O)N3CCOCC3)c1)C2=O (stereo unspecified),0,9,7,-5,-8,0,x,x
NS(=O)(=O)c1ccc(S(=O)(=O)N2CCCC2)cc1,2,-3,-1,10,1,0,x,x
CCOC(=O)/C(C#N)=C1/C=CN(Cc2ccccc2)C=N1,9,2,1,-10,11,0,x,x
CCN1CCN(C(=O)c2cc(-c3ccc(Cl)s3)nc3ccccc23)CC1,-418,6,-3,-4,-388,-30,x,x
CCc1cccc2cc3c(N)c(C(=O)Nc4ccc(S(=O)(=O)N5CCCC5)cc4)sc3nc12,i,-4,3,131,i,119*,62*,57*
O=C(CCl)Nc1cccc(S(=O)(=O)N2CCCCCC2)c1,2,2,1,5,5,1,x,x
O=[N+]([O-])c1ccc(O)c(C=Nc2ccc3nc(-c4ccccc4)[nH]c3c2)c1,i,1,-2,-54,i,65*,57*,63*
CN(CC#Cc1ccccc1)C(N)=NC(=O)/C=C/c1cccc(C(F)(F)F)c1,-3,4,1,x,-6,0,x,x
O=C(O)c1cc(-c2ccc(Cl)s2)nc2ccccc12,-437,2,-1,-1,i,47*,36*,41*
C[C@]12c3[nH]c4cc(-c5ccco5)ccc4c3CCN1C(=O)[C@@H](CC(=O)NCCN1CCOCC1)C[C@@H]2C(=O)N1CCOCC1,-166,4,-2,-10,-213,52*,35*,51*
Cc1cc(C)c2cc3c(N)c(C(=O)N4CCOCC4)sc3nc2c1,-216,2,-9,-11,-252,19*,-9,-8
C=CCn1c(=N)c(C(=O)NCCCOC)cc2c(=O)n3ccccc3nc21,i,-5,5,-4,i,136*,57*,67*
CCN1C(=O)c2cccc3c(S(=O)(=O)NCCCN4CCOCC4)ccc1c23,i,4,2,9,i,51*,44*,43*
CC(=O)c1c[nH]c(C(=O)NCC2CCCO2)c1 (stereo unspecified),-1,-5,-1,-2,0,40*,0,0
CCOc1ccccc1-c1cncc(NC)n1,-314,2,2,23,-429,25*,18*,16*
CCN1C(=O)c2cccc3c(S(=O)(=O)NCCc4c[nH]c5ccccc45)ccc1c23,-122,3,-2,-1,-126,15*,37*,55*
CC(=O)Nc1c(OC(C)=O)ccc2c(C)cc(=O)oc12,i,0,-3,-7,i,175*,489*,515*
COc1c2ccoc2nc2c(OC)c(OCC(O)C(C)(C)O)ccc12 (stereo unspecified),i,5,1,-4,i,22*,41*,39*
COC(=O)C[C@H]1c2cc(C(F)(F)F)ccc2S(=O)(=O)N1Cc1ccc(OC)cc1,6,-6,1,22,3,0,x,x
COc1ccc(CCNC(=O)Cn2ncc3c2-c2cc(C)ccc2OC3)cc1,1,-3,2,x,3,0,x,x
CCN1C(=O)c2cccc3c(S(=O)(=O)NCc4ccccc4)ccc1c23,i,-7,2,14,i,34*,-35,-30
O=C(NCc1cccs1)C1CCCN(S(=O)(=O)c2ccccc2)C1 (stereo unspecified),0,4,3,x,-2,0,x,x
COCCn1nnnc1CN(Cc1cc2cc(OC)c(OC)cc2[nH]c1=O)C1CCCC1,i,3,4,2,i,18*,-11,-10
Clc1ccc(C2[C@H]3CN(Cc4ccc(-c5ccccc5)cc4)[C@H](c4ccccc4)C34CC2(c2ccccc2)C4)cn1 (stereo partly specified),1,4,8,x,2,0,x,x
SMILES,PLCg1 inh,DDE Tn7 FP inh,Tn6 DDE FP,NRP1-CendR mod,PLC-beta3 inh,KLK7 zymogen act,proKLK7 act conf,EDANS-DABCYL int
CCCCN1CC(=O)N2[C@H](C[C@@]3(C)c4ccccc4N(S(=O)(=O)c4ccccc4)[C@@H]23)C1=O,-3,-2,-4,x,2,1,x,x
CCOc1ccccc1C(=O)N[C@H](C(=O)Nc1nc2c(s1)CCCC2)C(C)C,5,8,0,-3,-1,-1,x,x
Cn1cccc1CC(=O)NN=Cc1cccc(F)c1,-2,-2,-3,x,-4,0,x,x
O=C(c1ccc(Br)cc1)c1coc2ccc(O)cc12,-1,-10,5,-6,-8,0,x,x
CCN(CC)S(=O)(=O)c1cccc2cc(C(=O)O)c(O)cc12,i,3,8,4,i,22*,74*,73*
COc1cc2c(Cc3ccccc3)cncc2cc1O,-373,6,5,9,-494,-27,x,x
Cc1cc(=O)oc2c3c(cc(OCC(=O)NCC(=O)N[C@H](C(=O)O)C(C)C)c12)OC(C)(C)CC3,i,-3,3,8,i,43*,62*,72*
O=C(CNc1cccc2ccccc12)N/N=C/c1ccc(C(=O)O)cc1,-10,4,3,-21,-11,1,x,x
C[C@H](O)[C@@H]1CN2CCc3c([nH]c4ccccc34)[C@@H]2C[C@@H]1N(C)C(=O)Nc1ccc(F)cc1,-325,0,2,-11,-471,16*,3,2
